Assay results published in ChEMBL document CHEMBL4400530, “Synthesis and structure-activity relationship studies of water-soluble β-cyclodextrin-glycyrrhetinic acid conjugates as potential anti-influenza virus agents” (Eur J Med Chem, 2019).

Test system: MDCK
Experiment: Cytotoxicity against MDCK cells assessed as effect on cell viability at 50 uM measured after 36 hrs by CellTiter-Glo assay
Assay type: cell-based, Canis lupus familiaris
Settings: dog
Procedure, shortened: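 MDCK cells (1 × 10⁴ per well) left to adhere 24 h at 37 °C, 5% CO₂. Medium then replaced with fresh medium containing compound at 50 μM, in triplicate. Controls received medium with 1% DMSO. Plates incubated 36 h at 37 °C, 5% CO₂, then viability read by CellTiter-Glo luminescence.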

| SMILES | Activity |
| --- | --- |
| CC(=O)OC[C@H]1O[C@@H]2O[C@H]3[C@H](OC(C)=O)[C@@H](OC(C)=O)[C@@H](O[C@H]4[C@H](OC(C)=O)[C@@H](OC(C)=O)[C@@H](O[C@H]5[C@H](OC(C)=O)[C@@H](OC(C)=O)[C@@H](O[C@H]6[C@H](OC(C)=O)[C@@H](OC(C)=O)[C@@H](O[C@H]7[C@H](OC(C)=O)[C@@H](OC(C)=O)[C@@H](O[C@H]8[C@H](OC(C)=O)[C@@H](OC(C)=O)[C@@H](O[C@H]1[C@H](OC(C)=O)[C@H]2OC(C)=O)O[C@@H]8COC(C)=O)O[C@@H]7COC(C)=O)O[C@@H]6COC(C)=O)O[C@@H]5Cn1cc(-c2ccc(NC(=O)[C@@]5(C)CC[C@]6(C)CC[C@]7(C)C(=CC(=O)[C@@H]8[C@@]9(C)CC[C@H](O)C(C)(C)[C@@H]9CC[C@]87C)[C@@H]6C5)cc2)nn1)O[C@@H]4COC(C)=O)O[C@@H]3COC(C)=O | Non-Toxic |
| CC1(C)[C@@H](O)CC[C@]2(C)[C@H]3C(=O)C=C4[C@@H]5C[C@@](C)(C(=O)Nc6ccc(-c7cn(C[C@H]8O[C@@H]9O[C@H]%10[C@H](O)[C@@H](O)[C@@H](O[C@H]%11[C@H](O)[C@@H](O)[C@@H](O[C@H]%12[C@H](O)[C@@H](O)[C@@H](O[C@H]%13[C@H](O)[C@@H](O)[C@@H](O[C@H]%14[C@H](O)[C@@H](O)[C@@H](O[C@H]%15[C@H](O)[C@@H](O)[C@@H](O[C@H]8[C@H](O)[C@H]9O)O[C@@H]%15CO)O[C@@H]%14CO)O[C@@H]%13CO)O[C@@H]%12CO)O[C@@H]%11CO)O[C@@H]%10CO)nn7)cc6)CC[C@]5(C)CC[C@@]4(C)[C@]3(C)CC[C@@H]12 | Non-Toxic |
| CC(=O)OC[C@H]1O[C@@H]2O[C@H]3[C@H](OC(C)=O)[C@@H](OC(C)=O)[C@@H](O[C@H]4[C@H](OC(C)=O)[C@@H](OC(C)=O)[C@@H](O[C@H]5[C@H](OC(C)=O)[C@@H](OC(C)=O)[C@@H](O[C@H]6[C@H](OC(C)=O)[C@@H](OC(C)=O)[C@@H](O[C@H]7[C@H](OC(C)=O)[C@@H](OC(C)=O)[C@@H](O[C@H]8[C@H](OC(C)=O)[C@@H](OC(C)=O)[C@@H](O[C@H]1[C@H](OC(C)=O)[C@H]2OC(C)=O)O[C@@H]8COC(C)=O)O[C@@H]7COC(C)=O)O[C@@H]6COC(C)=O)O[C@@H]5Cn1cc(CO[C@H]2CC[C@]5(C)[C@H]6C(=O)C=C7[C@@H]8C[C@@](C)(C(=O)O)CC[C@]8(C)CC[C@@]7(C)[C@]6(C)CC[C@H]5C2(C)C)nn1)O[C@@H]4COC(C)=O)O[C@@H]3COC(C)=O | Non-Toxic |
| COC[C@H]1O[C@@H]2O[C@H]3[C@H](OC)[C@@H](OC)[C@@H](O[C@H]4[C@H](OC)[C@@H](OC)[C@@H](O[C@H]5[C@H](OC)[C@@H](OC)[C@@H](O[C@H]6[C@H](OC)[C@@H](OC)[C@@H](O[C@H]7[C@H](OC)[C@@H](OC)[C@@H](O[C@H]8[C@H](OC)[C@@H](OC)[C@@H](O[C@H]1[C@H](OC)[C@H]2OC)O[C@@H]8COC)O[C@@H]7COC)O[C@@H]6COC)O[C@@H]5Cn1cc(CNC(=O)[C@@]2(C)CC[C@]5(C)CC[C@]6(C)C(=CC(=O)[C@@H]7[C@@]8(C)CC[C@H](O)C(C)(C)[C@@H]8CC[C@]76C)[C@@H]5C2)nn1)O[C@@H]4COC)O[C@@H]3COC | Toxic |
| CC(=O)OC[C@H]1O[C@@H]2O[C@H]3[C@H](OC(C)=O)[C@@H](OC(C)=O)[C@@H](O[C@H]4[C@H](OC(C)=O)[C@@H](OC(C)=O)[C@@H](O[C@H]5[C@H](OC(C)=O)[C@@H](OC(C)=O)[C@@H](O[C@H]6[C@H](OC(C)=O)[C@@H](OC(C)=O)[C@@H](O[C@H]7[C@H](OC(C)=O)[C@@H](OC(C)=O)[C@@H](O[C@H]8[C@H](OC(C)=O)[C@@H](OC(C)=O)[C@@H](O[C@H]1[C@H](OC(C)=O)[C@H]2OC(C)=O)O[C@@H]8COC(C)=O)O[C@@H]7COC(C)=O)O[C@@H]6COC(C)=O)O[C@@H]5Cn1cc(CO[C@H]2CC[C@]5(C)[C@H]6C(=O)C=C7[C@@H]8C[C@@](C)(C(=O)OCc9ccccc9)CC[C@]8(C)CC[C@@]7(C)[C@]6(C)CC[C@H]5C2(C)C)nn1)O[C@@H]4COC(C)=O)O[C@@H]3COC(C)=O | Non-Toxic |
